Calls of active or inactive are those of the source. The calls are words filed in the database; no cut-off is given here.
Columns and labels:
Acyl-CoA desaturase 1 [1] = biological target: T1, Acyl-CoA desaturase 1 (Rattus norvegicus, UniProt P07308); assay: Inhibition of rat SCD1 in rat liver microsome
T1 sequence (P07308 whole entry): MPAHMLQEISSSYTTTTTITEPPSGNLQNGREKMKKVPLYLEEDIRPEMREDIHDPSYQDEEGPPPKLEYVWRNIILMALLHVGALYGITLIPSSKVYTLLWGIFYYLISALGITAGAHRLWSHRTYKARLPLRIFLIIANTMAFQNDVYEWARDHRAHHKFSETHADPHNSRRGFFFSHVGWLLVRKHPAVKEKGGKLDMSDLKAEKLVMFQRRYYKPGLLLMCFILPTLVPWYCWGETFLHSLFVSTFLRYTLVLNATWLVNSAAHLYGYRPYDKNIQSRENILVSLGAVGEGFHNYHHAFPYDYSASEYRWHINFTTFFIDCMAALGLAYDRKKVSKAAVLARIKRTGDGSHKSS

Stearoyl-CoA desaturase = biological target: T2, Stearoyl-CoA desaturase (Homo sapiens, UniProt O00767); assay: Inhibition of SCD1 in human HepG2 cells; type: cell-based
T2 sequence (O00767 whole entry): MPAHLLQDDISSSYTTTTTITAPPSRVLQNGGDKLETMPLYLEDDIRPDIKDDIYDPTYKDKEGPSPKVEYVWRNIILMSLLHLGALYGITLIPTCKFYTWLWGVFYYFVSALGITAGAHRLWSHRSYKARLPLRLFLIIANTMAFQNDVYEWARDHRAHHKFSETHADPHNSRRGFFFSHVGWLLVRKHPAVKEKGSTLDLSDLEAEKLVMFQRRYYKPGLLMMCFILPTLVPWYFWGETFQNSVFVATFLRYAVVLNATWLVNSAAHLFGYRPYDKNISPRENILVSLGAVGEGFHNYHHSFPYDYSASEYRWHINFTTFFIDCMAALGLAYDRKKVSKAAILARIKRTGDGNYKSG

[2] = Ratio of drug uptake in liver to adipose tissue in C57BL/6 mouse at 10 mg/kg, po after 6 hrs; type: ADME, organism-based, C57BL6; parameters: dose 10 mg/kg, route oral; details: in vivo
Method in brief: (§1)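 Single oral dose of 10 mg/kg in 0.5% methocel given to C57BL6 mice on normal chow. Drug levels measured 6 h post-dose in liver, white adipose, skin and Harderian glands. Liver/tissue fold selectivity taken from these levels.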

[3] = Ratio of drug uptake in liver to skin in C57BL/6 mouse liver at 10 mg/kg, po after 6 hrs; type: ADME, organism-based, C57BL6; parameters: dose 10 mg/kg, route oral; details: in vivo; method in brief: as §1
[4] = Ratio of drug uptake in liver to harderian glands in C57BL/6 mouse at 10 mg/kg, po after 6 hrs; type: ADME, organism-based, C57BL6; parameters: dose 10 mg/kg, route oral; details: in vivo; method in brief: as §1
Acyl-CoA desaturase 1 [5] = biological target: T1, Acyl-CoA desaturase 1; assay: Inhibition of SCD1 in rat Hep cells; type: cell-based
Method in brief: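 Whole-cell SCD1 inhibition measured in rat hepatocytes, which express OATP transporters, in the presence of 10% fetal bovine serum; IC50 determined.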

HepG2 [6] = assay: Ratio of IC50 for SCD1 in human HepG2 cells to IC50 for SCD1 in rat Hep cells; type: cell-based
Method in brief: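 Fold shift computed as hHepG2 whole-cell IC50 over rat hepatocyte IC50.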

HepG2 [7] = assay: Ratio of IC50 for SCD1 in human HepG2 cells to IC50 for rat SCD1; type: cell-based
Method in brief: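 Fold shift computed as hHepG2 whole-cell IC50 over the SCD1-induced rat liver microsomal enzyme IC50.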

[8] = biological target: Acyl-CoA (8-3)-desaturase (Homo sapiens) (UniProt O60427); assay: Inhibition of delta-5 desaturase
Sequence of Acyl-CoA (8-3)-desaturase (Homo sapiens) (O60427 whole entry, looked up): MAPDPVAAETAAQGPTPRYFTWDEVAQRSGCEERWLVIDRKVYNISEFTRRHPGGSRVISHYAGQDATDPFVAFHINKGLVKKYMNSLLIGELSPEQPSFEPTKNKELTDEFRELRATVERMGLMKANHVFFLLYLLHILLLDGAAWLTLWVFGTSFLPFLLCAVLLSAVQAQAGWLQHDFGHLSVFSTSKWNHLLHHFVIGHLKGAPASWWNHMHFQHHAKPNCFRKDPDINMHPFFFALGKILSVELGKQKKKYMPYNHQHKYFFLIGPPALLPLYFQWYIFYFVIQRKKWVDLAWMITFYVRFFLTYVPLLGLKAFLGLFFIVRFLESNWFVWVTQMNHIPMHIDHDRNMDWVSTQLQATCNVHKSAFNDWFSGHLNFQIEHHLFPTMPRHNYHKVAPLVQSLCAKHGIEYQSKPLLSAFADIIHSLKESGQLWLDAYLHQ

[9] = biological target: T3, Acyl-CoA 6-desaturase (Homo sapiens) (UniProt O95864); assay: Inhibition of delta-6 desaturase
T3 sequence (whole entry): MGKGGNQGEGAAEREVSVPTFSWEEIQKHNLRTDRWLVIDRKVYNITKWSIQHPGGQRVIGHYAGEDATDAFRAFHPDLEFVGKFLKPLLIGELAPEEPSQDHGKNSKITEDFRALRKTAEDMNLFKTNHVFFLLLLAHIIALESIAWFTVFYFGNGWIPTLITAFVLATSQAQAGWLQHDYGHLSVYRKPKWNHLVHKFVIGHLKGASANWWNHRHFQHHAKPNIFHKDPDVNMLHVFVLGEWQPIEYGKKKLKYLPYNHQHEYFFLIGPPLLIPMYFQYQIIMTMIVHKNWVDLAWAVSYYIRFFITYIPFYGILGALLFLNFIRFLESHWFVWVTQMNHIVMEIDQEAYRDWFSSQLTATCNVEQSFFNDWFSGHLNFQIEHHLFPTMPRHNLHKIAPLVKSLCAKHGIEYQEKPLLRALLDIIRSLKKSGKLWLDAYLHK

Mus musculus [10] = assay: Inhibition of SCD1 activity in high carbohydrate diet fed C57BL/6 mouse assessed as reduction in conversion of [1-14C]stearic acid to [1-14C]oleic acid at 30 mg/kg, po after 3 hrs; type: functional; details: C57BL6, 3 h
Method in brief: (§2)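 Mouse liver PD assay in C57BL6 mice on a high carbohydrate diet, n = 5/group. Compound given orally in 0.5% methocel. At 1 h, [1-14C]-stearic acid in 60% aqueous PEG 200 given iv. Livers harvested 2 h after tracer. Lipids hydrolyzed; SCD1 activity index = 14C-oleic/14C-stearic acid ratio.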

[11] = Drug uptake in C57BL/6 mouse liver at 30 mg/kg, po after 3 hrs; type: ADME, organism-based, C57BL6; parameters: dose 30 mg/kg, route oral; details: read-out: Drug uptake
Method in brief: (§3)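 Drug levels in liver and plasma measured in the mouse liver PD study. C57BL6 mice on a high carbohydrate diet received an oral dose in 0.5% methocel. Samples were taken 3 h post-dose, with livers harvested 2 h after iv [1-14C]-stearic acid tracer.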

[12] = Plasma concentration in C57BL/6 mouse at 30 mg/kg, po after 3 hrs; type: ADME, organism-based, C57BL6; parameters: dose 30 mg/kg, route oral; method in brief: as §3
[13] = Apparent permeability across pig LLC-PK1 cells; type: ADME, cell-based, Sus scrofa
Mus musculus [14] = assay: Inhibition of SCD1 activity in high carbohydrate diet fed C57BL/6 mouse assessed as reduction in conversion of [1-14C]stearic acid to [1-14C]oleic acid at 60 mg/kg, po after 3 hrs; type: functional, organism-based; parameters: dose 60 mg/kg; details: C57BL6; method in brief: as §2
[15] = Drug uptake in C57BL/6 mouse liver at 60 mg/kg, po after 3 hrs; type: ADME, organism-based, C57BL6; parameters: dose 60 mg/kg, route oral; details: read-out: Drug uptake; method in brief: as §3
[16] = Plasma concentration in C57BL/6 mouse at 60 mg/kg, po after 3 hrs; type: ADME, organism-based, C57BL6; parameters: dose 60 mg/kg, route oral; method in brief: as §3
[17] = AUC (0 to 24 hrs) in C57BL/6 mouse at 10 mg/kg, po; type: ADME, organism-based, C57BL6; parameters: time < 24 hr, dose 10 mg/kg, route oral; details: whole blood
Method in brief: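 Oral gavage, 10 mg/kg in 0.5% methocel, to C57BL6 mice; whole blood exposure measured over 0–24 h as AUC.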

[18] = Drug uptake in C57BL/6 mouse liver at 10 mg/kg, po after 6 hrs; type: ADME, organism-based, C57BL6; parameters: dose 10 mg/kg, route oral; details: read-out: Drug uptake; method in brief: as §1
[19] = Drug uptake in C57BL/6 mouse adipose tissue at 10 mg/kg, po after 6 hrs; type: ADME, organism-based, C57BL6; parameters: dose 10 mg/kg, route oral; details: in vivo; method in brief: as §1

IC50 (Acyl-CoA desaturase 1 [1]) [nM] | IC50 (Stearoyl-CoA desaturase) [nM] | inhibition [8] | inhibition [9] | Compound | further results
3 | 47 |  |  | Fc1ccc(Br)c(OC2CCN(c3ncc4[nH]cnc4n3)CC2)c1 | 
7 | 53 |  |  | O=C(O)COc1nc2cnc(N3CCC(Oc4cc(F)ccc4Br)CC3)nc2s1 | Ratio [2]: 173; Ratio [3]: 403; Ratio [4]: 3; IC50 (Acyl-CoA desaturase 1 [5]): 348 nM; Ratio IC50 (HepG2 [6]): < 1; Ratio IC50 (HepG2 [7]): 7
85 | 268 | inactive | inactive | O=c1[nH]ccc2nc(N3CCC(Oc4ccccc4C(F)(F)F)CC3)sc12 | 
 |  | inactive | inactive | FC(F)(F)c1ccccc1OC1CCN(c2ncc3nc[nH]c3n2)CC1 | 
56 |  | inactive | inactive | Nc1ncnc2nc(N3CCC(Oc4ccccc4C(F)(F)F)CC3)sc12 | 
1 | 17 | inactive | inactive | Nc1nc2cnc(N3CCC(Oc4cc(F)ccc4Br)CC3)nc2s1 | 
477 | 10600 | inactive | inactive | Fc1ccc(Br)c(OC2CCN(c3nc4ccccc4s3)CC2)c1 | 
1 | < 39 |  |  | Fc1ccc(Br)c(OC2CCN(c3ncnc4nc[nH]c34)CC2)c1 | 
4 | 168 |  |  | O=C(O)CNc1nc2cnc(N3CCC(Oc4cc(F)ccc4Br)CC3)nc2s1 | Ratio [2]: 41; Ratio [3]: 145; Ratio [4]: 21; IC50 (Acyl-CoA desaturase 1 [5]): 158 nM; Ratio IC50 (HepG2 [6]): 1; Ratio IC50 (HepG2 [7]): 42; inhibition in vivo at 30 mg/kg (Mus musculus [10]): 72%; concentration at 3 h [11]: 4.1 µM; concentration at 3 h [12]: 200 nM
266 | 24300 |  |  | O=C(O)CCc1nc2nc(N3CCC(Oc4cc(F)ccc4Br)CC3)sc2c(=O)[nH]1 | Ratio [2]: 31; Ratio [3]: 22; IC50 (Acyl-CoA desaturase 1 [5]): 168 nM; Ratio IC50 (HepG2 [6]): 145; Ratio IC50 (HepG2 [7]): 91; Papp [13]: 2 ×10⁻⁶ cm/s; inhibition (Mus musculus [14]): inactive; concentration at 3 h [15]: 3.3 µM; concentration at 3 h [16]: 200 nM
 |  | inactive | inactive | Fc1ccc(Br)c(OC2CCN(c3ncnc4[nH]cnc34)CC2)c1 | 
7 | 29 | inactive | inactive | O=c1[nH]cnc2nc(N3CCC(Oc4ccccc4C(F)(F)F)CC3)sc12 | 
54 | 182 | inactive | inactive | Cc1ncc2sc(N3CCC(Oc4ccccc4C(F)(F)F)CC3)nc2n1 | 
 |  |  |  | NC(=O)c1cnc(N2CCN(C(=O)c3ccccc3C(F)(F)F)CC2)s1 | AUC(0-t) at 24 h [17]: 11 µM·h
 |  | inactive | inactive | Oc1nc2cnc(N3CCC(Oc4ccccc4C(F)(F)F)CC3)nc2[nH]1 | 
10 | 257 |  |  | FC(F)(F)c1ccccc1OC1CCN(c2ncc3[nH]cnc3n2)CC1 | 
2 | 16 | inactive | inactive | O=c1[nH]c(CO)nc2nc(N3CCC(Oc4ccccc4C(F)(F)F)CC3)sc12 | 
10 | 48 |  |  | FC(F)(F)c1ccccc1OC1CCN(c2ncnc3nc[nH]c23)CC1 | 
83 | 755 | inactive | inactive | FC(F)(F)c1ccccc1OC1CCN(c2nc3ncccc3s2)CC1 | 
 |  | inactive | inactive | Nc1ncnc2[nH]c(N3CCC(Oc4ccccc4C(F)(F)F)CC3)nc12 | 
8 | 59 | inactive | inactive | Cc1nc2nc(N3CCC(Oc4ccccc4C(F)(F)F)CC3)sc2c(=O)[nH]1 | AUC(0-t) at 24 h [17]: 30 µM·h; concentration at 6 h [18]: 21.8 µM; Ratio [3]: 7; Ratio [4]: 1.1; Drug uptake [19]: Not Active
38 | 319 |  |  | O=c1[nH]c2cnc(N3CCC(Oc4ccccc4C(F)(F)F)CC3)nc2[nH]1 | concentration at 6 h [18]: 24.7 µM; Ratio [2]: 3.6; Ratio [3]: 4.4; Ratio [4]: 0.8
97 | 378 | inactive | inactive | O=c1[nH]c(N2CCC(Oc3ccccc3C(F)(F)F)CC2)nc2[nH]cnc12 | 
 |  | inactive | inactive | Fc1ccc(Br)c(OC2CCN(c3ncc4nc[nH]c4n3)CC2)c1 | 
 |  | inactive | inactive | FC(F)(F)c1ccccc1OC1CCN(c2ncnc3[nH]cnc23)CC1 | 
